Assay results reported in ChEMBL document CHEMBL1155671, “New circulin macrocyclic polypeptides from Chassalia parvifolia” (J Nat Prod, 2000).
Positions of bridges follow the written chain, without caps; N, C: chain ends. Residues, ends and D or L forms follow the SMILES beside them.

Tests used:
Format in all cases: functional, organism-based
[1] = tested on: Human immunodeficiency virus 1; experiment: Antiviral activity against HIV1 A17 in human MT2 cells assessed as inhibition of virus-induced cytopathic effect by XTT assay; conditions: Human immunodeficiency virus 1, A17, MT2
Summary of the method: (§1)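 Peptide samples dissolved in 100% DMSO or H2O-DMSO (3:1), then diluted to test concentrations. Tested in an in vitro XTT tetrazolium-based cell assay for protection against the cytopathic effects of productive HIV-1 infection. EC50 is the concentration giving 50% protection, determined separately for each virus strain and target cell line pairing.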

[2] = tested on: Human immunodeficiency virus 1; experiment: Antiviral activity against HIV1 N119 in human CEM-SS cells assessed as inhibition of virus-induced cytopathic effect by XTT assay; conditions: Human immunodeficiency virus 1, CEM-SS; summary of the method: as §1
[3] = tested on: Human immunodeficiency virus 1; experiment: Antiviral activity against HIV1 205 in human CEM-SS cells assessed as inhibition of virus-induced cytopathic effect by XTT assay; conditions: Human immunodeficiency virus 1, CEM-SS; summary of the method: as §1
[4] = tested on: Human immunodeficiency virus 1; experiment: Antiviral activity against HIV1 SK1 in human CEM-SS cells assessed as inhibition of virus-induced cytopathic effect by XTT assay; conditions: Human immunodeficiency virus 1, CEM-SS; summary of the method: as §1
[5] = tested on: Human immunodeficiency virus 1; experiment: Antiviral activity against HIV1 3B in human MT2 cells assessed as inhibition of virus-induced cytopathic effect by XTT assay; conditions: Human immunodeficiency virus 1, 3B; summary of the method: as §1
[6] = tested on: Human immunodeficiency virus 1; experiment: Antiviral activity against HIV1 G in human CEM-SS cells assessed as inhibition of virus-induced cytopathic effect by XTT assay; conditions: Human immunodeficiency virus 1, CEM-SS; summary of the method: as §1
[7] = tested on: Human immunodeficiency virus 1; experiment: Antiviral activity against HIV1 H1122 in human MT2 cells assessed as inhibition of virus-induced cytopathic effect by XTT assay; conditions: Human immunodeficiency virus 1, MT2; summary of the method: as §1
[8] = tested on: Human immunodeficiency virus 1; experiment: Antiviral activity against HIV1 RF in human CEM-SS cells assessed as inhibition of virus-induced cytopathic effect by XTT assay; conditions: Human immunodeficiency virus 1, RF; summary of the method: as §1
[9] = tested on: Human immunodeficiency virus 1; experiment: Antiviral activity against HIV1 G9106 in human MT2 cells assessed as inhibition of virus-induced cytopathic effect by XTT assay; conditions: Human immunodeficiency virus 1, G9106, MT2; summary of the method: as §1
[10] = tested on: Human immunodeficiency virus 1; experiment: Antiviral activity against HIV1 214 in human CEM-SS cells assessed as inhibition of virus-induced cytopathic effect by XTT assay; conditions: Human immunodeficiency virus 1, CEM-SS; summary of the method: as §1
[11] = tested on: Human immunodeficiency virus 1; experiment: Antiviral activity against HIV1 3B in human CEM-SS cells assessed as inhibition of virus-induced cytopathic effect by XTT assay; conditions: Human immunodeficiency virus 1, 3B; summary of the method: as §1

`CC[C@H](C)[C@@H]1NC(=O)[C@H](C)NC(=O)[C@H](C)NC(=O)[C@H](CO)NC(=O)[C@H]([C@@H](C)CC)NC(=O)[C@@H]2CSSC[C@@H]3NC(=O)[C@H](C(C)C)NC(=O)[C@H](CCCCN)NC(=O)[C@H](CC(N)=O)NC(=O)[C@H](CCCCN)NC(=O)[C@@H]4CSSC[C@H](NC(=O)[C@H](CO)NC(=O)[C@H](CCC(=O)O)NC(=O)CNC(=O)[C@H](CSSC[C@H](NC(=O)CNC1=O)C(=O)N[C@@H](CO)C(=O)N4)NC(=O)[C@@H]1CCCN1C(=O)[C@H]([C@@H](C)CC)NC(=O)[C@H](C)NC(=O)[C@H](CCCNC(=N)N)NC(=O)[C@H](Cc1ccc(O)cc1)NC3=O)C(=O)N[C@@H](C(C)C)C(=O)N[C@@H](Cc1c[nH]c3ccccc13)C(=O)N[C@@H]([C@@H](C)CC)C(=O)N1CCC[C@H]1C(=O)N2` [CIRCULIN F] (cyclo(AAIGCSCKNKVCYRAIPCGESCVWIPCIS); disulfide 5-18, 7-22, 12-27) was tested, and the EC50 [1] was 50 nM, the EC50 [2] was 50 nM and the EC50 [3] was 50 nM. For the same compound, the EC50 [4] was 50 nM, the EC50 [5] was 50 nM and the EC50 [6] was 50 nM. For the same compound, the EC50 [7] was 50 nM, the EC50 [8] was 50 nM and the EC50 [9] was 50 nM. It also gave an EC50 [10] of 50 nM.

In the case of `CC[C@H](C)[C@@H]1NC(=O)[C@@H]2CSSC[C@@H]3NC(=O)[C@H](C(C)C)NC(=O)[C@H](CCCCN)NC(=O)[C@H](CO)NC(=O)[C@H](CCCCN)NC(=O)[C@@H]4CSSC[C@H](NC(=O)[C@H](CO)NC(=O)[C@H](CCC(=O)O)NC(=O)CNC(=O)[C@H](CSSC[C@H](NC(=O)CNC(=O)[C@H](C)NC(=O)[C@H](C(C)C)NC(=O)[C@H](CO)NC(=O)[C@H]([C@@H](C)O)NC1=O)C(=O)N[C@@H](CO)C(=O)N4)NC(=O)[C@@H]1CCCN1C(=O)[C@H]([C@@H](C)CC)NC(=O)CNC(=O)[C@H](CC(N)=O)NC(=O)[C@H](CCCNC(=N)N)NC(=O)[C@H](Cc1ccc(O)cc1)NC3=O)C(=O)N[C@@H](C(C)C)C(=O)N[C@@H](Cc1ccccc1)C(=O)N[C@@H]([C@@H](C)CC)C(=O)N1CCC[C@H]1C(=O)N2` [CIRCULIN C] (cyclo(AGCSCKSKVCYRNGIPCGESCVFIPCITSV); disulfide 3-17, 5-21, 10-26), the EC50 [1] is reported as 247 nM, the EC50 [2] is reported as 241 nM and the EC50 [3] is reported as 155 nM. It also gave an EC50 [4] of 51 nM, an EC50 [11] of 73 nM and an EC50 [5] of 200 nM. The EC50 [6] was 111 nM, the EC50 [7] was 48 nM and the EC50 [8] was 165 nM. For the same compound, the EC50 [9] was 67 nM and the EC50 [10] was 213 nM.

For `CC[C@H](C)[C@@H]1NC(=O)[C@H](CCCCN)NC(=O)[C@H](CC(=O)O)NC(=O)[C@H](Cc2cnc[nH]2)NC(=O)[C@H](Cc2ccc(O)cc2)NC(=O)[C@@H]2CSSC[C@@H]3NC(=O)[C@@H]4CCCN4C(=O)[C@H]([C@@H](C)CC)NC(=O)[C@H](Cc4c[nH]c5ccccc45)NC(=O)[C@H](C(C)C)NC(=O)[C@@H]4CSSC[C@H](NC(=O)[C@H](CCCCN)NC(=O)[C@H](CSSC[C@H](NC(=O)[C@@H]5CCCN5C1=O)C(=O)NCC(=O)N[C@@H](CCC(=O)O)C(=O)N[C@@H](CO)C(=O)N4)NC(=O)[C@H](CC(N)=O)NC(=O)[C@H](Cc1ccccc1)NC(=O)[C@H](C(C)C)NC(=O)[C@H](CO)NC(=O)[C@H]([C@@H](C)O)NC(=O)[C@H](CC(C)C)NC3=O)C(=O)N[C@@H](CCC(=O)O)C(=O)N[C@@H](CC(N)=O)C(=O)N[C@@H](CCCCN)C(=O)N[C@@H](C(C)C)C(=O)N2` [CIRCULIN E] (cyclo(CENKVCYHDKIPCGESCVWIPCLTSVFNCK); disulfide 1-17, 6-22, 13-29), the EC50 [1] was 50 nM, the EC50 [2] was 50 nM and the EC50 [3] was 50 nM. For the same compound, the EC50 [4] was 50 nM, the EC50 [5] was 50 nM and the EC50 [6] was 50 nM. For the same compound, the EC50 [7] was 50 nM, the EC50 [8] was 50 nM and the EC50 [9] was 50 nM. For the same compound, the EC50 [10] was 50 nM.
